System: Fibroblast
Test: Multiplex assay against human fibroblast
Format: toxicity, cell-based
In short: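 Four dyes were applied at seeding to live cells: Hoechst33342, BioTracker Green Microtubule Cytoskeleton Dye, MitoTracker Red and Annexin V Alexa Fluor 680. Imaging after compound addition used a CQ1 microscope at 37°C and 5% CO2. CellPathfinder machine-learning gating then sorted cells into Hoechst high-intensity objects or normal cells, normal cells into healthy, pyknosed or fragmented nuclei, and pyknosed cells into mitotic or apoptotic, with tubulin, mitochondrial-mass and membrane-permeability phenotypes given as per cents of healthy-nucleus cells.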

[1] = 12 h, 1 µM, compound concentration 1 uM, replicate 1
[2] = 12 h, 1 µM, compound concentration 1 uM, replicate 2
[3] = 12 h, 10 µM, compound concentration 10 uM, replicate 1
[4] = 12 h, 10 µM, compound concentration 10 uM, replicate 2
[5] = 24 h, 1 µM, compound concentration 1 uM, replicate 1
[6] = 24 h, 1 µM, compound concentration 1 uM, replicate 2
[7] = 24 h, 10 µM, compound concentration 10 uM, replicate 1
[8] = 24 h, 10 µM, compound concentration 10 uM, replicate 2
[9] = 48 h, 1 µM, compound concentration 1 uM, replicate 1
[10] = 48 h, 1 µM, compound concentration 1 uM, replicate 2
[11] = 48 h, 10 µM, compound concentration 10 uM, replicate 1
[12] = 48 h, 10 µM, compound concentration 10 uM, replicate 2

Which “Population Apoptotic (%)” value [1] does the source give for `CN1CCN(c2cc(-c3ccccc3)nc(N)n2)CC1` here?
The value was 47%.

And the “Population Fragmented Nuclei (%)” value [1]?
The value was 15%.

What about the “Population Healthy Nuclei (%)” value [1] of the same compound?
Its value is 68%.

What about the “Population Hoechst High Intensity Objects (%)” value [1] of the same compound?
Its value is 2%.

What about the “Population Membrane Permeable-Phenotype (%)” value [1] of the same compound?
The value was 1%.

And the “Population Mitochondria Different-Phenotype (%)” value [1]?
Its value is 10%.

And the “Population Mitotic Cells (%)” value [1]?
The value was 52%.

And the “Population Normal (%)” value [1]?
The value was 97%.

And the “Population Pyknosed Nuclei (%)” value [1]?
Its value is 15%.

And the “Population Tubulin-Different-Phenotype (%)” value [1]?
The value was 25%.

What about the “Total Cell Count” value [1] of the same compound?
The value was 135.

And the “Population Apoptotic (%)” value [2]?
The value was 37%.

And the “Population Fragmented Nuclei (%)” value [2]?
The value was 28%.

And the “Population Healthy Nuclei (%)” value [2]?
The value was 45%.

And the “Population Hoechst High Intensity Objects (%)” value [2]?
Its value is 5%.

What about the “Population Membrane Permeable-Phenotype (%)” value [2] of the same compound?
Its value is 11%.

And the “Population Mitochondria Different-Phenotype (%)” value [2]?
Its value is 11%.

And the “Population Mitotic Cells (%)” value [2]?
Its value is 62%.

And the “Population Normal (%)” value [2]?
The value was 94%.

What about the “Population Pyknosed Nuclei (%)” value [2] of the same compound?
The value was 26%.

What about the “Population Tubulin-Different-Phenotype (%)” value [2] of the same compound?
Its value is 66%.

What about the “Total Cell Count” value [2] of the same compound?
The value was 97.

And the “Population Apoptotic (%)” value [3]?
The value was 48%.

And the “Population Fragmented Nuclei (%)” value [3]?
The value was 16%.

What about the “Population Healthy Nuclei (%)” value [3] of the same compound?
The value was 67%.

And the “Population Hoechst High Intensity Objects (%)” value [3]?
The value was 2%.

And the “Population Membrane Permeable-Phenotype (%)” value [3]?
The value was 0%.

What about the “Population Mitochondria Different-Phenotype (%)” value [3] of the same compound?
Its value is 6%.

And the “Population Mitotic Cells (%)” value [3]?
The value was 51%.

And the “Population Normal (%)” value [3]?
The value was 97%.

What about the “Population Pyknosed Nuclei (%)” value [3] of the same compound?
The value was 15%.

And the “Population Tubulin-Different-Phenotype (%)” value [3]?
The value was 44%.

And the “Total Cell Count” value [3]?
Its value is 216.

And the “Population Apoptotic (%)” value [4]?
Its value is 36%.

What about the “Population Fragmented Nuclei (%)” value [4] of the same compound?
Its value is 40%.

And the “Population Healthy Nuclei (%)” value [4]?
The value was 36%.

And the “Population Hoechst High Intensity Objects (%)” value [4]?
The value was 7%.

What about the “Population Membrane Permeable-Phenotype (%)” value [4] of the same compound?
The value was 10%.

What about the “Population Mitochondria Different-Phenotype (%)” value [4] of the same compound?
Its value is 12%.

And the “Population Mitotic Cells (%)” value [4]?
Its value is 64%.

What about the “Population Normal (%)” value [4] of the same compound?
Its value is 92%.

And the “Population Pyknosed Nuclei (%)” value [4]?
The value was 22%.

And the “Population Tubulin-Different-Phenotype (%)” value [4]?
The value was 67%.

What about the “Total Cell Count” value [4] of the same compound?
Its value is 118.

And the “Population Apoptotic (%)” value [5]?
Its value is 75%.

And the “Population Fragmented Nuclei (%)” value [5]?
Its value is 17%.

And the “Population Healthy Nuclei (%)” value [5]?
Its value is 65%.

And the “Population Hoechst High Intensity Objects (%)” value [5]?
Its value is 2%.

What about the “Population Membrane Permeable-Phenotype (%)” value [5] of the same compound?
Its value is 1%.

And the “Population Mitochondria Different-Phenotype (%)” value [5]?
Its value is 3%.

What about the “Population Mitotic Cells (%)” value [5] of the same compound?
The value was 25%.

And the “Population Normal (%)” value [5]?
The value was 97%.

What about the “Population Pyknosed Nuclei (%)” value [5] of the same compound?
The value was 16%.

What about the “Population Tubulin-Different-Phenotype (%)” value [5] of the same compound?
Its value is 19%.

And the “Total Cell Count” value [5]?
The value was 145.

What about the “Population Apoptotic (%)” value [6] of the same compound?
The value was 47%.

And the “Population Fragmented Nuclei (%)” value [6]?
Its value is 36%.

And the “Population Healthy Nuclei (%)” value [6]?
The value was 44%.

And the “Population Membrane Permeable-Phenotype (%)” value [6]?
The value was 8%.

And the “Population Mitochondria Different-Phenotype (%)” value [6]?
The value was 8%.

And the “Population Mitotic Cells (%)” value [6]?
Its value is 52%.

And the “Population Pyknosed Nuclei (%)” value [6]?
The value was 18%.

And the “Population Tubulin-Different-Phenotype (%)” value [6]?
The value was 50%.

What about the “Total Cell Count” value [6] of the same compound?
Its value is 106.

And the “Population Apoptotic (%)” value [7]?
Its value is 41%.

What about the “Population Fragmented Nuclei (%)” value [7] of the same compound?
The value was 12%.

And the “Population Healthy Nuclei (%)” value [7]?
Its value is 70%.

And the “Population Hoechst High Intensity Objects (%)” value [7]?
Its value is 2%.

What about the “Population Membrane Permeable-Phenotype (%)” value [7] of the same compound?
Its value is 1%.

What about the “Population Mitochondria Different-Phenotype (%)” value [7] of the same compound?
Its value is 6%.

And the “Population Mitotic Cells (%)” value [7]?
Its value is 58%.

And the “Population Normal (%)” value [7]?
The value was 97%.

What about the “Population Pyknosed Nuclei (%)” value [7] of the same compound?
The value was 17%.

And the “Population Tubulin-Different-Phenotype (%)” value [7]?
The value was 41%.

And the “Total Cell Count” value [7]?
Its value is 213.

And the “Population Apoptotic (%)” value [8]?
Its value is 29%.

And the “Population Fragmented Nuclei (%)” value [8]?
The value was 33%.

And the “Population Healthy Nuclei (%)” value [8]?
Its value is 43%.

What about the “Population Membrane Permeable-Phenotype (%)” value [8] of the same compound?
Its value is 4%.

And the “Population Mitotic Cells (%)” value [8]?
Its value is 70%.

And the “Population Pyknosed Nuclei (%)” value [8]?
The value was 23%.

And the “Population Tubulin-Different-Phenotype (%)” value [8]?
The value was 64%.

And the “Total Cell Count” value [8]?
Its value is 107.

And the “Population Apoptotic (%)” value [9]?
The value was 70%.

And the “Population Fragmented Nuclei (%)” value [9]?
Its value is 22%.

And the “Population Healthy Nuclei (%)” value [9]?
The value was 62%.

What about the “Population Hoechst High Intensity Objects (%)” value [9] of the same compound?
The value was 2%.

What about the “Population Membrane Permeable-Phenotype (%)” value [9] of the same compound?
The value was 0%.

What about the “Population Mitochondria Different-Phenotype (%)” value [9] of the same compound?
The value was 2%.

What about the “Population Mitotic Cells (%)” value [9] of the same compound?
The value was 30%.

And the “Population Normal (%)” value [9]?
Its value is 97%.

And the “Population Pyknosed Nuclei (%)” value [9]?
The value was 15%.

What about the “Population Tubulin-Different-Phenotype (%)” value [9] of the same compound?
The value was 20%.

And the “Total Cell Count” value [9]?
The value was 137.

What about the “Population Apoptotic (%)” value [10] of the same compound?
The value was 50%.

What about the “Population Fragmented Nuclei (%)” value [10] of the same compound?
The value was 36%.

What about the “Population Healthy Nuclei (%)” value [10] of the same compound?
The value was 49%.

What about the “Population Hoechst High Intensity Objects (%)” value [10] of the same compound?
The value was 3%.

What about the “Population Membrane Permeable-Phenotype (%)” value [10] of the same compound?
Its value is 2%.

What about the “Population Mitochondria Different-Phenotype (%)” value [10] of the same compound?
The value was 6%.

And the “Population Mitotic Cells (%)” value [10]?
The value was 50%.

What about the “Population Normal (%)” value [10] of the same compound?
Its value is 96%.

What about the “Population Pyknosed Nuclei (%)” value [10] of the same compound?
The value was 14%.

What about the “Population Tubulin-Different-Phenotype (%)” value [10] of the same compound?
The value was 54%.

What about the “Total Cell Count” value [10] of the same compound?
Its value is 101.

And the “Population Apoptotic (%)” value [11]?
The value was 40%.

And the “Population Fragmented Nuclei (%)” value [11]?
The value was 26%.

And the “Population Healthy Nuclei (%)” value [11]?
Its value is 58%.

What about the “Population Hoechst High Intensity Objects (%)” value [11] of the same compound?
The value was 3%.

What about the “Population Membrane Permeable-Phenotype (%)” value [11] of the same compound?
Its value is 0%.

What about the “Population Mitochondria Different-Phenotype (%)” value [11] of the same compound?
Its value is 0%.

And the “Population Mitotic Cells (%)” value [11]?
The value was 59%.

And the “Population Normal (%)” value [11]?
Its value is 96%.

And the “Population Pyknosed Nuclei (%)” value [11]?
Its value is 14%.

What about the “Population Tubulin-Different-Phenotype (%)” value [11] of the same compound?
The value was 31%.

And the “Total Cell Count” value [11]?
Its value is 227.

What about the “Population Apoptotic (%)” value [12] of the same compound?
The value was 66%.

What about the “Population Fragmented Nuclei (%)” value [12] of the same compound?
The value was 50%.

And the “Population Healthy Nuclei (%)” value [12]?
Its value is 39%.

And the “Population Membrane Permeable-Phenotype (%)” value [12]?
Its value is 9%.

And the “Population Mitochondria Different-Phenotype (%)” value [12]?
Its value is 9%.

And the “Population Mitotic Cells (%)” value [12]?
The value was 33%.

And the “Population Pyknosed Nuclei (%)” value [12]?
Its value is 10%.

And the “Population Tubulin-Different-Phenotype (%)” value [12]?
Its value is 60%.

And the “Total Cell Count” value [12]?
The value was 114.

From ChEMBL document CHEMBL5058577, “EUbOPEN Chemogenomics Library 2 (Multiplex)” (2022)
